# Data published in ChEMBL document CHEMBL1122702, “Radiohalogen-labeled imaging agents. 3. Compounds for measurement of brain blood flow by emission tomography” (J Med Chem, 1984).
# Assays:
# Assay type in all cases: ADME, organism-based
# Rattus norvegicus [1] = species on record: Rattus norvegicus; experiment: The distribution of the 131 I-labeled compound at 30 min was evaluated in rat blood as Percent of injected dose per gram in the organ; settings: in vivo, 0.5 h
# Method in brief: (§1)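 Male Sprague-Dawley rats (200–300 g, free access to food and water), lightly ether-anesthetized and restrained, received a 0.2 mL saline tail-vein bolus of 10–20 μCi 131I-labeled compound. They were decapitated at the stated time, and organs were excised, weighed and gamma-counted. Percent injected dose was determined against a calibrated external standard made by serial dilution of the injectate. n = 1–4 rats.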
# Rattus norvegicus [2] = species on record: Rattus norvegicus; experiment: The distribution of the 131 I-labeled compound at 30 min was evaluated in rat kidney as Percent of injected dose per gram in the organ; settings: in vivo, 0.5 h; method in brief: as §1
# Rattus norvegicus [3] = species on record: Rattus norvegicus; experiment: The distribution of the 131 I-labeled compound at 5 min was evaluated in rat kidney as Percent of injected dose per gram in the organ; settings: in vivo; method in brief: as §1
# Rattus norvegicus [4] = species on record: Rattus norvegicus; experiment: The distribution of the 131 I-labeled compound at 30 min was evaluated in rat kidney as Percent of injected dose in the total organ; settings: in vivo, 0.5 h; method in brief: as §1
# Rattus norvegicus [5] = species on record: Rattus norvegicus; experiment: Ratio of distribution of the [131I]-labeled compound at 5 min in rat kidney over uptake in blood; settings: other tissue
# Method in brief: (§2)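 Male Sprague-Dawley rats (200–300 g, fed ad libitum), ether-anesthetized, got a tail-vein bolus of 0.2 mL saline containing 10–20 μCi 131I compound and were decapitated at the stated time. Organs were weighed and gamma-counted against a serially diluted external standard. Organ/blood ratio was calculated from % dose per gram of organ. Animal numbers per time point were 1–4.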
# Rattus norvegicus [6] = species on record: Rattus norvegicus; experiment: Ratio of distribution of the [131I]-labeled compound at 30 min in rat lung over uptake in blood; settings: other tissue, 0.5 h; method in brief: as §2
# Rattus norvegicus [7] = species on record: Rattus norvegicus; experiment: The distribution of the 131 I-labeled compound at 30 min was evaluated in rat heart as Percent of injected dose in the total organ; settings: in vivo, 0.5 h; method in brief: as §1
# Rattus norvegicus [8] = species on record: Rattus norvegicus; experiment: Ratio of distribution of the [131I]-labeled compound at 5 min in rat brain over uptake in blood; method in brief: as §2
# Rattus norvegicus [9] = species on record: Rattus norvegicus; experiment: The distribution of the 131 I-labeled compound at 5 min was evaluated in rat liver as Percent of injected dose in the total organ; settings: in vivo; method in brief: as §1
# Rattus norvegicus [10] = species on record: Rattus norvegicus; experiment: Ratio of distribution of the [131I]-labeled compound at 30 min in rat heart over uptake in blood; settings: other tissue, 0.5 h; method in brief: as §2
# Rattus norvegicus [11] = species on record: Rattus norvegicus; experiment: The distribution of the 131 I-labeled compound at 30 min was evaluated in rat liver as Percent of injected dose in the total organ; settings: in vivo, 0.5 h; method in brief: as §1
# Rattus norvegicus [12] = species on record: Rattus norvegicus; experiment: The distribution of the 131 I-labeled compound at 5 min was evaluated in rat heart as Percent of injected dose in the total organ; settings: in vivo; method in brief: as §1
# Rattus norvegicus [13] = species on record: Rattus norvegicus; experiment: The distribution of the 131 I-labeled compound at 5 min was evaluated in rat brain as Percent of injected dose in the total organ; settings: in vivo; method in brief: as §1
# Rattus norvegicus [14] = species on record: Rattus norvegicus; experiment: The distribution of the 131 I-labeled compound at 30 min was evaluated in rat brain as Percent of injected dose in the total organ; settings: in vivo, 0.5 h; method in brief: as §1
# Rattus norvegicus [15] = species on record: Rattus norvegicus; experiment: Ratio of distribution of the [131I]-labeled compound at 30 min in rat kidney over uptake in blood; settings: other tissue, 0.5 h; method in brief: as §2
# Rattus norvegicus [16] = species on record: Rattus norvegicus; experiment: The distribution of the 131 I-labeled compound at 30 min was evaluated in rat heart as Percent of injected dose per gram in the organ; settings: in vivo, 0.5 h; method in brief: as §1
# Rattus norvegicus [17] = species on record: Rattus norvegicus; experiment: The distribution of the 131 I-labeled compound at 5 min was evaluated in rat liver as Percent of injected dose per gram in the organ; settings: in vivo; method in brief: as §1
# Rattus norvegicus [18] = species on record: Rattus norvegicus; experiment: Ratio of distribution of the [131I]-labeled compound at 5 min in rat lung over uptake in blood; settings: other tissue; method in brief: as §2
# Rattus norvegicus [19] = species on record: Rattus norvegicus; experiment: Ratio of distribution of the [131I]-labeled compound at 30 min in rat liver over uptake in blood; settings: other tissue, 0.5 h; method in brief: as §2
# Rattus norvegicus [20] = species on record: Rattus norvegicus; experiment: The distribution of the 131 I-labeled compound at 30 min was evaluated in rat liver as Percent of injected dose per gram in the organ; settings: in vivo, 0.5 h; method in brief: as §1
# Rattus norvegicus [21] = species on record: Rattus norvegicus; experiment: The distribution of the 131 I-labeled compound at 30 min was evaluated in rat brain as Percent of injected dose per gram in the organ; settings: in vivo, 0.5 h; method in brief: as §1
# Rattus norvegicus [22] = species on record: Rattus norvegicus; experiment: The distribution of the 131 I-labeled compound at 30 min was evaluated in rat lung as Percent of injected dose per gram in the organ; settings: in vivo, 0.5 h; method in brief: as §1
# Rattus norvegicus [23] = species on record: Rattus norvegicus; experiment: Ratio of distribution of the [131I]-labeled compound at 30 min in rat brain over uptake in blood; settings: 0.5 h; method in brief: as §2
# Rattus norvegicus [24] = species on record: Rattus norvegicus; experiment: The distribution of the 131 I-labeled compound at 5 min was evaluated in rat heart as Percent of injected dose per gram in the organ; settings: in vivo; method in brief: as §1
# Rattus norvegicus [25] = species on record: Rattus norvegicus; experiment: The distribution of the 131 I-labeled compound at 5 min was evaluated in rat blood as Percent of injected dose per gram in the organ; settings: in vivo; method in brief: as §1
# Rattus norvegicus [26] = species on record: Rattus norvegicus; experiment: Ratio of distribution of the [131I]-labeled compound at 5 min in rat heart over uptake in blood; settings: other tissue; method in brief: as §2
# Rattus norvegicus [27] = species on record: Rattus norvegicus; experiment: The distribution of the 131 I-labeled compound at 5 min was evaluated in rat brain as Percent of injected dose per gram in the organ; settings: in vivo; method in brief: as §1
# Rattus norvegicus [28] = species on record: Rattus norvegicus; experiment: Ratio of distribution of the [131I]-labeled compound at 5 min in rat liver over uptake in blood; settings: other tissue; method in brief: as §2
# Rattus norvegicus [29] = species on record: Rattus norvegicus; experiment: The distribution of the 131 I-labeled compound at 5 min was evaluated in rat lung as Percent of injected dose per gram in the organ; settings: in vivo; method in brief: as §1
# Rattus norvegicus [30] = species on record: Rattus norvegicus; experiment: The distribution of the 131 I-labeled compound at 5 min was evaluated in rat kidney as Percent of injected dose in the total organ; settings: in vivo; method in brief: as §1
Structure (SMILES),Dose (Rattus norvegicus [1]),Ratio (Rattus norvegicus [6]),Dose (Rattus norvegicus [7]),Ratio (Rattus norvegicus [8]),Dose (Rattus norvegicus [9]),Ratio (Rattus norvegicus [10]),Dose (Rattus norvegicus [11]),Dose (Rattus norvegicus [12]),Dose (Rattus norvegicus [13]),Dose (Rattus norvegicus [14]),Dose (Rattus norvegicus [16]),Dose (Rattus norvegicus [17]),Ratio (Rattus norvegicus [18]),Ratio (Rattus norvegicus [19]),Dose (Rattus norvegicus [20]),Dose (Rattus norvegicus [21]),Dose (Rattus norvegicus [22]),Ratio (Rattus norvegicus [23]),Dose (Rattus norvegicus [24]),Dose (Rattus norvegicus [25]),also measured
COc1cc(CC(C)NN)c(OC)cc1I (centres undefined),0.17%,1.5,0.15%,1,12%,7.1,5%,0.4%,0.72%,0.14%,1.2%,1.3%,2.4,1.7,0.29%,0.08%,0.26%,0.5,0.46%,0.36%,Dose (Rattus norvegicus [2]): 0.77%; Dose (Rattus norvegicus [3]): 1.2%; Dose (Rattus norvegicus [4]): 1.5%; Ratio (Rattus norvegicus [5]): 3.3; Ratio (Rattus norvegicus [15]): 4.5; Ratio (Rattus norvegicus [26]): 1.9; Dose (Rattus norvegicus [27]): 0.37%; Ratio (Rattus norvegicus [28]): 3.6; Dose (Rattus norvegicus [29]): 0.87%; Dose (Rattus norvegicus [30]): 2.2%
CNC(C)Cc1cc(OC)c(I)cc1OC (centres undefined),0.28%,11.4,0.32%,4.1,5.3%,1.9,11%,0.65%,0.97%,1%,0.53%,0.76%,42,6.4,1.8%,0.62%,3.2%,2.2,0.93%,0.14%,Ratio (Rattus norvegicus [26]): 6.6; Dose (Rattus norvegicus [27]): 0.57%; Ratio (Rattus norvegicus [28]): 5.4; Dose (Rattus norvegicus [29]): 5.9%
CCCCCCNC(C)Cc1cc(OC)c(I)cc1OC (centres undefined),0.17%,25,0.25%,2.3,4.6%,2.1,9.4%,1.5%,0.63%,0.97%,0.36%,0.58%,47,9.4,1.6%,0.57%,4.3%,3.4,2.1%,0.16%,Ratio (Rattus norvegicus [26]): 13; Dose (Rattus norvegicus [27]): 0.37%; Ratio (Rattus norvegicus [28]): 5.4; Dose (Rattus norvegicus [29]): 7.5%
COc1cc(CC(C)NC(C)C)c(OC)cc1I (centres undefined),0.23%,12,0.29%,2.6,7.2%,1.9,6%,0.79%,1.2%,0.52%,0.44%,1.1%,31,5.2,1.2%,0.3%,2.8%,1.3,1.2%,0.25%,Ratio (Rattus norvegicus [26]): 4.8; Dose (Rattus norvegicus [27]): 0.66%; Ratio (Rattus norvegicus [28]): 4.4; Dose (Rattus norvegicus [29]): 7.7%
CCN(CC)C(C)Cc1cc(OC)c(I)cc1OC (centres undefined),0.06%,20,0.2%,5.6,6%,2.3,4.3%,0.4%,0.78%,0.26%,0.14%,0.46%,29,8.1,0.32%,0.13%,1.2%,4.3,0.35%,0.07%,Dose (Rattus norvegicus [2]): 0.39%; Dose (Rattus norvegicus [3]): 0.69%; Dose (Rattus norvegicus [4]): 1.1%; Ratio (Rattus norvegicus [26]): 5; Dose (Rattus norvegicus [27]): 0.39%; Ratio (Rattus norvegicus [28]): 5.5; Dose (Rattus norvegicus [29]): 2%; Dose (Rattus norvegicus [30]): 1.8%
COc1cc(CC(C)NCc2ccccc2)c(OC)cc1I (centres undefined),0.2%,25,0.34%,5.3,4%,2.5,5.4%,0.77%,1.1%,0.9%,0.5%,0.72%,69,4.7,0.95%,0.5%,5%,2.5,1.1%,0.12%,Ratio (Rattus norvegicus [26]): 9.2; Dose (Rattus norvegicus [27]): 0.64%; Ratio (Rattus norvegicus [28]): 6; Dose (Rattus norvegicus [29]): 8.3%
